Series [1] deals with MDA-MB-468. Put plainly: Cell cycle arrest in human MDA-MB-468 cells assessed as accumulation at G2/M phase at 50 nM after 24 hrs by DAPI-staining based FACS analysis (reference value: 19.5%). The class given is functional. Background: A flow cytometer gives signals particle by particle.
For series [2], the system named is MDA-MB-468. Put plainly: Cell cycle arrest in human MDA-MB-468 cells assessed as accumulation at subG1 phase at 50 nM after 24 hrs by DAPI-staining based FACS analysis (reference value: 0.2%). Format: functional.
The target in the next series is T1, Cytochrome P450 1A1 (Homo sapiens, UniProt P04798).
T1 sequence (P04798 whole entry): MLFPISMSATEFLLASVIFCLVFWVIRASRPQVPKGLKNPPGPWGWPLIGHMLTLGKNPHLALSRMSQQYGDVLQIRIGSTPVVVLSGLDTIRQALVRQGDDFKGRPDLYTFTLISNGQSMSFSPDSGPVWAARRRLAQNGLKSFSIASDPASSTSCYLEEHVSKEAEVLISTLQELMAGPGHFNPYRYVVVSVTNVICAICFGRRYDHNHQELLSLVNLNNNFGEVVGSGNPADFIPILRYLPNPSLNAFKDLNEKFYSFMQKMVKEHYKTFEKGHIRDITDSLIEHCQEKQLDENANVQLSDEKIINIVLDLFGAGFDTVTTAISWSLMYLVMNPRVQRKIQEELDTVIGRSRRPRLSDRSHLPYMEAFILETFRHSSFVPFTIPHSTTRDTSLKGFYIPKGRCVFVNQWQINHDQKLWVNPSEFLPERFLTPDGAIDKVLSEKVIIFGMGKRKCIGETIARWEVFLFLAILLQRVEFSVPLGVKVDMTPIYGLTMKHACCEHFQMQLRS
Put plainly: Prodrug activation assessed as time required for human supersomes CYP1A1-mediated 3,4,5-trimethoxyphenyl 4-(2-oxoimidazolidin-1-yl)benzenesulfonate formation after 4 hrs by HPLC-MS analysis. The class given is ADME. Conditions: recombinant enzyme.

For another series, the system named is MCF7. Description: Cell cycle arrest in human MCF7 cells assessed as accumulation at G2/M phase at 50 nM after 24 hrs by DAPI-staining based FACS analysis (reference value: 22.3%). The class given is functional.
The test system of series [3] is MDA-MB-231. Put plainly: Cell cycle arrest in human MDA-MB-231 cells assessed as accumulation at subG1 phase at 50 nM after 24 hrs by DAPI-staining based FACS analysis (reference value: 4.1%). Format: functional.
Series [4] deals with MDA-MB-468. Put plainly: Cytotoxicity against human MDA-MB-468 cells after 72 hrs in presence of CYP inhibitor aniline by SRB assay. The class given is functional, cell-based. In short, it runs like this: (§1)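 MDA-MB-468 cells co-incubated for 72 h with drug plus a subtoxic concentration of a CYP inhibitor. Viability read by SRB assay: TCA fixation, sulforhodamine B staining, absorbance at 530-565 nm.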
A general note: Sulforhodamine B stains cellular protein and so reports cell mass.

Series [5] concerns MDA-MB-468. Description: Cytotoxicity against human MDA-MB-468 cells after 72 hrs in presence of CYP inhibitor mefipristone by SRB assay. Format: functional, cell-based. In short, it runs like this:
as §1

For the next series, the system named is CYP1A1 mRNA. Description: Upregulation of CYP1A1 mRNA expression in human MCF7 cells at 10 nM after 18 hrs by quantitative PCR analysis relative to control. Format: ADME, cell-based. The following applies: read-out: FC. In short, it runs like this:
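MCF7 cells exposed to 10 nM drug for 18 and 24 h. RNA extracted with TriReagent, reverse-transcribed with M-MuLV, random hexamers and oligo(dT). 4 ng cDNA run in quadruplicate with SYBR Green, 40 cycles at 95 °C/60 °C. Relative expression by the 2^-ΔΔCt method, normalized to ACTB and B2M.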

A further series deals with T2, Cytochrome P450 1A2 (Homo sapiens, UniProt P05177).
T2 sequence (P05177 whole entry): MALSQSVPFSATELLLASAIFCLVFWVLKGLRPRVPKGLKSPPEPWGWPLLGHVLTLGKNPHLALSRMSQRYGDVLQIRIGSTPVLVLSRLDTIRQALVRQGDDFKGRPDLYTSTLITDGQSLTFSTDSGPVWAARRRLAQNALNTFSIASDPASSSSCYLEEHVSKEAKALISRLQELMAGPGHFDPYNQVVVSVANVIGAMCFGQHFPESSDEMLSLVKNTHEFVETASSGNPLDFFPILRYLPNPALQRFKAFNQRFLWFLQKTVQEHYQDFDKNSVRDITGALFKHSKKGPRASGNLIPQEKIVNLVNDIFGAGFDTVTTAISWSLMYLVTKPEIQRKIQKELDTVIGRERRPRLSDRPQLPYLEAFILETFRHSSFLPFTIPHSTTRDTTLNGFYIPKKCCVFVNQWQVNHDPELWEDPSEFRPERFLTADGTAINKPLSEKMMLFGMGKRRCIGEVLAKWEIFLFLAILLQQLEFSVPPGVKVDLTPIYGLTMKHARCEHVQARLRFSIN
Put plainly: Prodrug activation assessed as human supersomes CYP1A2-mediated 3,4,5-trimethoxyphenyl 4-(2-oxoimidazolidin-1-yl)benzenesulfonate formation after 4 hrs by HPLC-MS analysis. The class given is ADME. Conditions: recombinant enzyme.

The target in a further series is T3, Cytochrome P450 1B1 (Homo sapiens, UniProt Q16678).
T3 sequence (Q16678 whole entry): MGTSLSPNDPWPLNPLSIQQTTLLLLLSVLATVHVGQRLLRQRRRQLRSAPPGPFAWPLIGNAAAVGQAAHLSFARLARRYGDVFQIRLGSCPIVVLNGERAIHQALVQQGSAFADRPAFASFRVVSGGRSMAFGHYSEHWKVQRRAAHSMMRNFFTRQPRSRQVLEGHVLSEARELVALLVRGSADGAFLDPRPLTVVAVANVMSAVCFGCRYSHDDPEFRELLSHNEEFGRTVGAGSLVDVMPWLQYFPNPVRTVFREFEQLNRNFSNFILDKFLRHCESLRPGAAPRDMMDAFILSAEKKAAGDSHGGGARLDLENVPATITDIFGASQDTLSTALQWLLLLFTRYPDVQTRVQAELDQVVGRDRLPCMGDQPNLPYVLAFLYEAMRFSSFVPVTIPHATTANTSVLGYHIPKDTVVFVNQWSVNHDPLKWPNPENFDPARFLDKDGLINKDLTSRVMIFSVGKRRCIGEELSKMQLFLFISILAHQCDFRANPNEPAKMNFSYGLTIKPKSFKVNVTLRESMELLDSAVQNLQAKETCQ
Put plainly: Prodrug activation assessed as human supersomes CYP1B1-mediated 3,4,5-trimethoxyphenyl 4-(2-oxoimidazolidin-1-yl)benzenesulfonate formation after 4 hrs by HPLC-MS analysis. Format: ADME. The following applies: recombinant enzyme.

For another series, the system named is Chorioallantoic membrane. Description: Toxicity in chicken chorioallantoic membrane implanted with CYP1A1 transfected human HT1080 cells at 1 ug/egg, iv administered on day 11 post implantation measured on day 17. Format: organism-based, Gallus gallus. Conditions: in vivo. In short, it runs like this: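 Fertilized chicken eggs bearing CYP1A1-transfected HT-1080 tumors on the CAM. On day 11, drug (40 mM DMSO stock) diluted in cremophor/EtOH/PBS 6.25/6.25/87.5, final DMSO < 0.5%. Given iv in 100 µL to 10–12 eggs per group. Embryos killed on day 17, tumor wet weight recorded, deaths and toxicity signs scored. Two independent experiments, 20–24 eggs in total.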

Series [6] concerns MDA-MB-468. Put plainly: Cell cycle arrest in human MDA-MB-468 cells assessed as accumulation at G0/G1 phase at 8 nM after 24 hrs by DAPI-staining based FACS analysis (reference value: 63.3%). Format: functional.
For series [7], the system named is MDA-MB-231. Put plainly: Cell cycle arrest in human MDA-MB-231 cells assessed as accumulation at subG1 phase at 8 nM after 24 hrs by DAPI-staining based FACS analysis (reference value: 4.1%). The class given is functional.

The source made the active and inactive calls. No cut-off for these calls is given here.

Turning to `CCCCN1CCN(c2ccc(S(=O)(=O)Oc3cc(OC)c(OC)c(OC)c3)cc2)C1=O`, the Activity in the series with MDA-MB-468 [1] is reported as 70.5%; with MDA-MB-468 [2] it was 1.3%; in the series on MCF7 it was 90.2%; in the series with MDA-MB-231 [3] it was 2.1%; in the series with Chorioallantoic membrane, “Non-Toxic”. On Cytochrome P450 1A1, the Time is 30 min. The outcome with MDA-MB-468 [4] and with MDA-MB-468 [5] was Active. Besides, in the series with CYP1A1 mRNA, the fold induction at 18 h, 0.01 µM amounted to 2. Besides, the Drug metabolism entry on Cytochrome P450 1A2 and on Cytochrome P450 1B1 was “Metabolite_Notdetected” in each case.
As for `COc1cc(OS(=O)(=O)c2ccc(N3CCNC3=O)cc2)cc(OC)c1OC`, the Activity in the series with MDA-MB-468 [6] is reported as 10.6%; in the series with MDA-MB-231 [7], 6.9%.

For the origin of these results see ChEMBL document CHEMBL4014335, “Activation of Phenyl 4-(2-Oxo-3-alkylimidazolidin-1-yl)benzenesulfonates Prodrugs by CYP1A1 as New Antimitotics Targeting Breast Cancer Cells” (J Med Chem, 2017).
